In ChEMBL document CHEMBL1156779, “Biotin derivatives carrying two chelating DOTA units. Synthesis, in vitro evaluation of biotinidases resistance, avidin binding, and radiolabeling tests” (J Med Chem, 2010):

Experiments:
[1] = Displacement of HABA from avidin at 31 uM
In short: (§1)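 HABA competition in cuvettes. HABA/avidin complex formed at final avidin 7.6 μM and […], then competitors added at various concentrations. Absorbance read at 500 nm. Triplicate runs. % inhibition computed from absorbance with competitor against absorbance without competitor, each corrected for the blank without HABA/Av complex.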

[2] = Displacement of HABA from avidin; in short: as §1
[3] = Binding affinity to avidin by thermal stability study
In short: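 Far-UV CD of avidin/ligand complexes. Thermal unfolding followed by the fall in dichroic signal at 225 nm over 25-95 °C. Settings: bandwidth 1 nm, response 0.5 s, data pitch 1 °C, slope 10 °C/min. Full spectrum (195-260 nm) recorded every 5 °C increment, each spectrum an average of three. Inflection point of the melting curve taken as the read-out.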

[4] = tested on: Serum; assay: Stability in normal mouse serum after 2 hrs; type: ADME, cell-free
In short: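 Freshly collected normal mouse serum (50 μL) used as biotinidase source, mixed with sample and brought to 500 μL in 100 mM sodium acetate pH 5.5. Incubated at 37 °C for up to 2 h. Aliquots taken before and after incubation, diluted 10-fold in 0.08% TFA, then analysed by C18 RP-HPLC-ESI-MS (2-60% B over 20 min, 0.2 mL/min) for release of free biotin and recovery of parent.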

Q: For O=C(O)CN1CCN(CC(=O)O)CCN(CC(=O)NCCCCCCN(CCCCCCNC(=O)CN2CCN(CC(=O)O)CCN(CC(=O)O)CCN(CC(=O)O)CC2)CC(=O)NCCCCCCNCCCCC[C@@H]2SC[C@@H]3NC(=O)N[C@@H]32)CCN(CC(=O)O)CC1, which inhibition [1] is on record?
A: Its inhibition is 64%.

Q: And the Activity [2]?
A: Its Activity is “Dose-dependent effect”.

Q: Which Stability [3] does the source give for O=C(O)CN1CCN(CC(=O)O)CCN(CC(=O)NCCCN(CCCNC(=O)CN2CCN(CC(=O)O)CCN(CC(=O)O)CCN(CC(=O)O)CC2)CC(=O)Nc2ccc(C(=O)NCCCCC(NC(=O)CCCC[C@@H]3SC[C@@H]4NC(=O)N[C@@H]43)C(=O)O)cc2)CCN(CC(=O)O)CC1 (stereo partly drawn) here?
A: Its Stability is over 95 °C.

Q: What about the Stability [4] of the same molecule?
A: The Stability was “Stable”.

Q: What about the inhibition [1] of the same molecule?
A: The inhibition was 97%.

Q: What about the Activity [2] of the same molecule?
A: Its Activity is “Dose-dependent effect”.

Q: Which Stability [3] does the source give for O=C(O)CN1CCN(CC(=O)O)CCN(CC(=O)NCCCN(CCCNC(=O)CN2CCN(CC(=O)O)CCN(CC(=O)O)CCN(CC(=O)O)CC2)CC(=O)NCCCCCCNCCCCC[C@@H]2SC[C@@H]3NC(=O)N[C@@H]32)CCN(CC(=O)O)CC1 here?
A: Its Stability is 90 °C.

Q: And the inhibition [1]?
A: Its inhibition is 66%.

Q: And the Activity [2]?
A: Its Activity is “Dose-dependent effect”.

Q: With O=C(O)CCCC[C@@H]1SC[C@@H]2NC(=O)N[C@@H]21 as the molecule, how does the inhibition [1] read?
A: Its inhibition is 100%.

Q: Which results are given for O=C(O)CN1CCN(CC(=O)O)CCN(CC(=O)NCCCN(CCCNC(=O)CN2CCN(CC(=O)O)CCN(CC(=O)O)CCN(CC(=O)O)CC2)CC(=O)NCCCCC(NC(=O)CCCC[C@@H]2SC[C@@H]3NC(=O)N[C@@H]32)C(=O)O)CCN(CC(=O)O)CC1 (stereo partly drawn)?
A: Stability [3]: > 95 °C; inhibition [1]: 95%; Activity [2]: Dose-dependent effect
